In ChEMBL document CHEMBL5329167, “Design, synthesis and evaluation of halogenated phenazine antibacterial prodrugs targeting nitroreductase enzymes for activation” (RSC Med Chem, 2023):
≈ marks a conversion by molar mass, not a printed value. Calls of active or inactive are those of the source. The calls are words filed in the database; no cut-off is given here.

Assays:
[1] = system: Streptococcus pneumoniae; assay: Antibacterial activity against Streptococcus pneumoniae 6303 assessed as bacterial growth inhibition incubated for 16 hrs by CLSI based broth microdilution method; type: functional
Outline: (§1)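 CLSI broth microdilution in LB: eleven 2-fold serial dilutions, 0.10–100 µM. DMSO vehicle/negative control diluted from 0.5% v/v. Wells seeded with ~10⁵ cells from log-phase culture (OD₆₀₀ 0.6–0.8), held 16 h at 37 °C. MIC taken as the lowest concentration preventing growth by OD₆₀₀ turbidity. Minimum three independent experiments.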

[2] = system: Staphylococcus aureus; assay: Antibacterial activity against Staphylococcus aureus clinical isolate 129 assessed as bacterial growth inhibition incubated for 16 hrs by CLSI based broth microdilution method; type: functional
[3] = system: Staphylococcus aureus; assay: Antibacterial activity against methicillin-resistant Staphylococcus aureus BAA-44 assessed as bacterial growth inhibition incubated for 16 hrs by CLSI based broth microdilution method; type: functional
Outline: (§2)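 Broth microdilution per CLSI in LB, eleven two-fold serial dilutions spanning 0.10 to 100 µM. Inoculum ~10⁵ cells/well from fresh log-phase culture (OD₆₀₀ 0.6–0.8). MIC taken as lowest concentration preventing growth after 16 h at 37 °C, read by OD₆₀₀ turbidity. DMSO vehicle control, top 0.5% v/v. At least three independent experiments.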

[4] = system: Staphylococcus aureus; assay: Antibacterial activity against methicillin-resistant Staphylococcus aureus 1707 assessed as bacterial growth inhibition incubated for 16 hrs by CLSI based broth microdilution method; type: functional; outline: as §2
[5] = Cytotoxicity against HEK293 cells incubated for 48 hrs by MTT assay; type: toxicity, cell-based; conditions: human
Outline: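 HEK-293 cells (10⁴/well) in DMEM with 10% FBS, penicillin/streptomycin, settled overnight at 37 °C, 5% CO₂. Medium replaced with compound at 0.10–100 µM (2-fold steps); DMSO as negative control. After 48 h at 37 °C, MTT (5 mg/mL stock) added for 3 h. Formazan dissolved in DMSO, OD read at 570 nm. Eight replicates per treatment.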

[6] = system: Enterococcus faecalis; assay: Antibacterial activity against Enterococcus faecalis OG1RF assessed as bacterial growth inhibition incubated for 16 hrs by CLSI based broth microdilution method; type: functional
Outline: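 Broth microdilution per CLSI in brain-heart infusion: eleven 2-fold dilutions spanning 0.10–100 µM, with DMSO vehicle/negative control topping at 0.5% v/v. Inoculum ~10⁵ cells/well from log-phase culture (OD₆₀₀ 0.6–0.8). 37 °C, 16 h. MIC is the lowest concentration preventing growth, read as OD₆₀₀ turbidity. At least three independent experiments.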

[7] = system: Enterococcus; assay: Antibacterial activity against vancomycin-resistant Enterococcus 700221 assessed as bacterial growth inhibition incubated for 16 hrs by CLSI based broth microdilution method; type: functional
Outline: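 Growth scored by OD₆₀₀ turbidity after 16 h at 37 °C; MIC is the lowest concentration preventing growth. DMSO vehicle control up to 0.5% v/v. Three or more independent experiments.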

[8] = system: Staphylococcus aureus; assay: Antibacterial activity against methicillin-resistant Staphylococcus aureus clinical isolate 2 assessed as bacterial growth inhibition incubated for 16 hrs by CLSI based broth microdilution method; type: functional
[9] = Lipophilicity, LogP of compound in octanol-water mixture incubated for 1 hr by UV-vis spectroscopy; type: physicochemical
Outline: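 Shake-flask partition: compound in octanol (1% v/v DMSO) mixed with equal volume water, stirred vigorously, left 1 h at room temperature to separate. Octanol-phase concentration measured by UV-Vis at 370 or 380 nm against a serial-dilution standard curve. Water concentration obtained by mass balance; LogP = log10(Coct/Cw). Acetophenone as positive control. Three independent experiments.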

[10] = system: Staphylococcus aureus; assay: Antibacterial activity against Staphylococcus aureus clinical isolate 156 assessed as bacterial growth inhibition incubated for 16 hrs by CLSI based broth microdilution method; type: functional
[11] = system: Staphylococcus aureus; assay: Antibacterial activity against methicillin-resistant Staphylococcus aureus clinical isolate 1 assessed as bacterial growth inhibition incubated for 16 hrs by CLSI based broth microdilution method; type: functional
[12] = Metal chelating activity assessed as formation of phenazine-iron complex measured for 1 to 60 mins by UV-vis spectroscopy; conditions: time 1-60 min
Outline: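 Compound from a 10 mM DMSO stock diluted in DMSO in a cuvette, alone or with ammonium iron(II) sulfate hexahydrate (10 mM aqueous stock). Spectra of the compound-only cuvette and the iron-containing cuvette are compared by UV-vis spectrometry to judge phenazine–iron(II) complex formation.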

[13] = Hemolytic activity against red blood cells (unknown origin) at 200 uM; type: toxicity, cell-based, Erythrocyte; conditions: read-out: Activity
[14] = system: Staphylococcus aureus; assay: Antibacterial activity against methicillin-resistant Staphylococcus aureus BAA-1707 assessed as bacterial growth inhibition incubated for 16 hrs by CLSI based broth microdilution method; type: functional; outline: as §2
[15] = system: Staphylococcus epidermidis; assay: Antibacterial activity against Staphylococcus epidermidis clinical isolate CL-1 assessed as bacterial growth inhibition incubated for 16 hrs by CLSI based broth microdilution method; type: functional
[16] = system: Staphylococcus aureus; assay: Antibacterial activity against methicillin-resistant Staphylococcus aureus 1707 assessed as zone of inhibition at 10 mM incubated for 16 hrs by agar diffusion assay; type: functional
Outline: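 Modified Kirby-Bauer disk diffusion. 100 µL MRSA 1707 inoculum (OD₆₀₀ 0.7, ~10⁸ CFU) spread on LB agar and left 30 min. 10 µL of 10 mM DMSO compound solution then pipetted onto the plate. Incubation 16 h at 37 °C; zone of inhibition area (cm²) measured. Three independent experiments.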

[17] = system: Staphylococcus epidermidis; assay: Antibacterial activity against methicillin-resistant Staphylococcus epidermidis 35984 assessed as bacterial growth inhibition incubated for 16 hrs by CLSI based broth microdilution method; type: functional; outline: as §2
[18] = system: Staphylococcus aureus; assay: Antibacterial activity against Staphylococcus aureus clinical isolate 147 assessed as bacterial growth inhibition incubated for 16 hrs by CLSI based broth microdilution method; type: functional
[19] = system: Staphylococcus aureus; assay: Antibacterial activity against Staphylococcus aureus clinical isolate 138 assessed as bacterial growth inhibition incubated for 16 hrs by CLSI based broth microdilution method; type: functional
[20] = system: Staphylococcus epidermidis; assay: Antibacterial activity against Staphylococcus epidermidis 12228 assessed as bacterial growth inhibition incubated for 16 hrs by CLSI based broth microdilution method; type: functional; outline: as §1

`O=[N+]([O-])c1ccc(CS(=O)(=O)Oc2c(Br)cc(Br)c3nc4ccccc4nc23)cc1` gave an MIC [1] of 4.69 µM (≈ 2.59 µg/mL), an MIC [2] of 6.25 µM (≈ 3.46 µg/mL) and an MIC [3] of 1.56 µM (≈ 0.863 µg/mL). The MIC [4] was 0.78 µM (≈ 0.431 µg/mL), the CC50 at 48 h [5] was 51.7 µM and the MIC [6] was 37.5 µM (≈ 20.7 µg/mL). The MIC [7] was 9.38 µM (≈ 5.19 µg/mL), the MIC [8] was 2.35 µM (≈ 1.3 µg/mL) and the logP at 1 h [9] was 0.42. The MIC [10] was 6.25 µM (≈ 3.46 µg/mL), the MIC [11] was 3.13 µM (≈ 1.73 µg/mL) and the Activity [12] was “inactive”. For the same compound, the hemolysis at 200 µM [13] was under 1%, the MIC [14] was 0.78 µM (≈ 0.431 µg/mL) and the MIC [15] was 6.25 µM (≈ 3.46 µg/mL). The “diameter of the inhibition zone (DIZ)” value [16] was 1.13 cm2, the MIC [17] was 4.69 µM (≈ 2.59 µg/mL) and the MIC [18] was 6.25 µM (≈ 3.46 µg/mL). The MIC [19] was 4.69 µM (≈ 2.59 µg/mL) and the MIC [20] was 4.69 µM (≈ 2.59 µg/mL).
